The values below come from ChEMBL document CHEMBL1141215, “Design, synthesis, and microbiological evaluation of new Candida albicans CYP51 inhibitors” (2005).

The test system of assay [1] is Mus musculus. Description: Median survival time in mouse at 14 mg/kg/day, ip. To be noted: route intraperitoneal. The class given is functional, CD1. Summed up:
(§1)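 Female CD1 mice (8–10 weeks, 25–30 g), 10 per group, infected iv via lateral tail vein with 1×10^5 C. albicans CA-6 cells (24 h Sabouraud culture at 28 °C, saline-washed). Dosing was ip at 14 mg/kg in DMSO/H2O (1:4), 2 h before infection and then daily for 8 days. Median survival time was compared by Mann–Whitney U test, and dead/total was counted at day 30.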

For assay [2], the system named is Candida albicans. Description: Antifungal activity against Candida albicans. The format is functional. To be noted: CA-6. In short, it runs like this: (§2)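 Broth microdilution per NCCLS M27-A in RPMI 1640 buffered with 0.165 M MOPS, pH 7. Strains were C. albicans CA-6 (vaginal clinical isolate) and C. krusei ATCC 6258. Inocula came from 24 h cultures on Sabouraud dextrose agar at 28 °C, washed in saline and counted by hemocytometer. Serial dilutions ran 0.9–500 µg/mL. MIC was the lowest concentration giving 80% turbidity reduction versus drug-free control.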

The test system of assay [3] is Pichia kudriavzevii. Briefly: Antifungal activity against Candida krusei. The format is functional. To be noted: 6258. In short, it runs like this: as §2
For assay [4], the system named is Mus musculus. Description: Survival of mouse administered at 14 mg/kg/day, ip. The class given is functional, CD1. The note with it: route intraperitoneal. Summed up:
as §1

Converted amounts (≈) assume the structure as drawn.

`CCCCOC1Oc2ccc(C(O)Cn3ccnc3)cc2N(C)C1=O` (stereo not drawn) yielded an MST in assay [1] of 12 days. The results for the MIC in assay [2] and in assay [3] were 125 µg/mL (≈ 362 µM) and 31.2 µg/mL (≈ 90.3 µM), respectively. The Survival in assay [4] worked out at 4 days.
Regarding `CCCCOC1Sc2ccc(C(O)Cn3ccnc3)cc2N(C)C1=O` (stereo not drawn), the MST in assay [1] was 14 days. Besides, the minimum inhibitory concentration (MIC) was 31.2 µg/mL (≈ 86.3 µM) in assay [2] and 125 µg/mL (≈ 346 µM) in assay [3]. Further, the Survival in assay [4] stood at 9 days.
Consider `CN1C(=O)COc2ccc(C(O)Cn3ccnc3)cc21` (stereo not drawn), for which the MIC in assay [2] amounted to 250 µg/mL (≈ 915 µM); in assay [3] it was 31.2 µg/mL (≈ 114 µM).
On to `CN1C(=O)CSc2ccc(C(Cn3ccnc3)OCc3ccc(Cl)cc3)cc21` (stereo not drawn), for which the values for the MIC in assay [2] and in assay [3] were below 1.8 µg/mL and 15.6 µg/mL (≈ 37.7 µM), respectively.
`CCCCC1Sc2ccc(C(O)Cn3ccnc3)cc2N(C)C1=O` (stereo not drawn) registered an MST in assay [1] of 14 days. The minimal inhibitory concentration (MIC) worked out at 31.2 µg/mL (≈ 90.3 µM) in assay [2] and 250 µg/mL (≈ 724 µM) in assay [3]. Besides, in assay [4], the Survival stood at 9 days.
Molecule `CCCCC1Oc2ccc(C(O)Cn3ccnc3)cc2N(C)C1=O` (stereo not drawn) came in with an MST in assay [1] of 14 days. Also, the MIC in assay [2] and in assay [3] was 125 µg/mL (≈ 379 µM) in each case. Further, the Survival in assay [4] stood at 9 days.
In turn, `OC(Cn1cncn1)(Cn1cncn1)c1ccc(F)cc1F` [FLUCONAZOLE] came in with an MST in assay [1] above 30 days. Further, the MIC in assay [2] is below 1.8 µg/mL; in assay [3], 62.5 µg/mL (≈ 204 µM). For the same molecule, the Survival in assay [4] stood at 23 days.
With `CN1C(=O)COc2ccc(C(Cn3ccnc3)OCc3ccc(Cl)cc3)cc21` (stereo not drawn), the MIC in assay [2] was 7.8 µg/mL (≈ 19.6 µM); in assay [3] it was 15.6 µg/mL (≈ 39.2 µM).
Take `CN1C(=O)CSc2ccc(C(O)Cn3ccnc3)cc21` (stereo not drawn): the minimal inhibitory concentration (MIC) is 62.5 µg/mL (≈ 216 µM) in assay [2] and 250 µg/mL (≈ 864 µM) in assay [3].
